Measured values collected from several papers.
Protocols differ between the studies behind these lines.
Matrix: plasma

Cc1ncsc1-c1ccc([C@H](CC(=O)N2CC3(C2)CN(c2ccc(C#Cc4ccc(C(=O)N5CCC(n6cc(-c7ccc8c(c7)CCN8C(=O)Cc7cccc(OC(F)(F)F)c7)c7c(N)ncnc76)CC5)cc4)cn2)C3)NC(=O)[C@@H]2C[C@@H](O)CN2C(=O)[C@@H](NC(=O)C2(F)CC2)C(C)(C)C)cc1  clearance (male C57BL/6 mouse; intravenous, 1 mg/kg): 2.8 mL/min/kg
O=C1CCC(N2Cc3cc(C4CCN(Cc5ccccc5)CC4)ccc3C2=O)C(=O)N1 (stereo not drawn)  clearance (male CD-1 mouse; intravenous, 1 mg/kg): 48 mL/min/kg
Cc1cc(-c2ccnc3[nH]cc(F)c23)cc(F)c1[C@@]1(O)[C@H](C)CN(C(=O)CN)C[C@@H]1C  clearance (male CD-1 mouse; intravenous, 1 mg/kg): 0.775 mL/min/kg
O=C1CCC(N2Cc3cc(CO)c(F)cc3C2=O)C(=O)N1 (stereo not drawn)  clearance (male CD-1 mouse; intravenous, 1 mg/kg): 52.9 mL/min/kg
Cc1ccc(OCC(=O)N[C@@H](Cc2c[nH]c3ccccc23)C(=O)OC(C)C)cc1  clearance (male Sprague-Dawley mouse; intravenous, 10 mg/kg): 5.5 mL/min/kg
Cc1ncsc1-c1ccc([C@H](C)NC(=O)[C@@H]2C[C@@H](O)CN2C(=O)[C@@H](NC(=O)CCCCCCCCCCC(=O)NCCCn2cc(-c3ccc4c(c3)CCN4C(=O)Cc3cccc(OC(F)(F)F)c3)c3c(N)ncnc32)C(C)(C)C)cc1  clearance (mouse; intravenous, 1 mg/kg): 19.8 mL/min/kg
C=CCn1c(=O)c2cnc(Nc3ccc(N4CCN(C)CC4)cc3)nc2n1-c1ccc2c(n1)[C@@](O)(CC)CC2  clearance (mouse; intravenous, 3 mg/kg): 54 mL/min/kg
Cc1ncsc1-c1ccc([C@H](C)NC(=O)[C@@H]2C[C@@H](O)CN2C(=O)[C@@H](NC(=O)CCCCCCCCC(=O)N2CCC(n3cc(-c4ccc5c(c4)CCN5C(=O)Cc4cccc(OC(F)(F)F)c4)c4c(N)ncnc43)CC2)C(C)(C)C)cc1  clearance (male C57BL/6 mouse; intravenous, 1 mg/kg): 13.3 mL/min/kg
Oc1ccc([C@@H]2Oc3ccc(O)cc3[C@@H]3CCC[C@@H]32)cc1  clearance (male C57BL/6 mouse; intravenous, 1 mg/kg): 1.67 mL/min
Cc1cc(-c2ccnc3[nH]cc(F)c23)cc(F)c1[C@@]1(O)[C@H](C)CN(C2CCS(=O)(=O)CC2)C[C@@H]1C  clearance (male CD-1 mouse; intravenous, 1 mg/kg): 5.86 mL/min/kg
OCc1nc2ccc(NCc3ccc(C(F)(F)F)cc3)cc2[nH]1  CL/F (male BALB/c mouse; oral, 10 mg/kg): 61.2 mL/min/kg
NCc1cc2c(cc1F)C(=O)N(C1CCC(=O)NC1=O)C2 (stereo not drawn)  clearance (male CD-1 mouse; intravenous, 1 mg/kg): 112 mL/min/kg
CCCC[C@@H](NC(=O)[C@@H](Cc1cn(C(=O)OC)c2ccccc12)NC(=O)[C@H](CC(C)(C)C)NC(=O)N1[C@H](C)CCC[C@@H]1C)C(=O)O  clearance (male CD-1 mouse; intravenous, 3 mg/kg): 222 mL/min/kg
CN(C)C(=O)c1cc2cnc(Nc3ccc(-c4ccc5c(=O)cc(N6CCOCC6)oc5c4)cc3)nc2n1C1CCCC1  CL/F (BALB/c mouse; oral, 20 mg/kg): 120 mL/min/kg
Cc1nc2ccc(OCc3ccc(C(F)(F)F)cc3)cc2[nH]1  CL/F (male BALB/c mouse; oral, 10 mg/kg): 12.7 mL/min/kg
